Tcruzi prolif = inhibitors of T. cruzi proliferation. T. cruzi beta-gal in NIH3T3, GalScreen luminescence, 90 h. inhibition, % at 8.34 µM. hit rate 5.9% among 77,000;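 active = mean inhibition above about 93%, with at least 55% of replicates each passing it, limit read from the data, passing the limit was not always enough; inconclusive = only one of those two conditions holds; inactive = neither condition holds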
IDH1 R132H inh = inhibitors of human IDH1 R132H; O75874; IDH1 R132H reductase, diaphorase/resazurin fluorescence, 60 min; inhibition, % at 10 µM; hit rate 0.18% among 70,000; in the data active = inhibition above about 34%; inconclusive = no clear call, values can overlap the other calls; inactive = below about 11%
Target sequence (O75874 whole entry R132H): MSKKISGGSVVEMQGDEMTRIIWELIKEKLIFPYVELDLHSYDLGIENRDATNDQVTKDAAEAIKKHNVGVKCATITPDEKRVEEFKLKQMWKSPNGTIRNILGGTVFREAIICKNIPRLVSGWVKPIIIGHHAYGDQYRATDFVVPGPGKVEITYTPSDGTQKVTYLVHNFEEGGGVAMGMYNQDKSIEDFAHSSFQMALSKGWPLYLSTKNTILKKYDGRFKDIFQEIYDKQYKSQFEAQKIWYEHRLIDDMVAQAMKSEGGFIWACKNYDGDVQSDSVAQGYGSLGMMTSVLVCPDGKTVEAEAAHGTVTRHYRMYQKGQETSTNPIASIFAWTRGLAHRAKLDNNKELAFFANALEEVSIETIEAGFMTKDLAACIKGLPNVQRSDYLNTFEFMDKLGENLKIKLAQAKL
GASC1 inh = KDM4C (human) demethylase inhibition; Q9H3R0; GST-KDM4C 2-372, H3K9me3 peptide, LANCE TR-FRET; inhibition, % at 12.5 µM; hit rate 0.15% among 96,000; AID 720574;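 active = mean replicate inhibition above about 25%, with at least 55% of replicates also reaching it, limit read from the data, passing the limit was not always enough; inconclusive = only one of those two conditions met; inactive = neither condition met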
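Material: N-terminal GST-fused human GASC-1 (KDM4C) fragment, residues 2-372. Input: 10 nM enzyme. Incubation: enzyme reaction 30 min, then detection 60 min, both room temperature. Doses: one test concentration per compound. Read-out basis: inhibition from TR-FRET ratio decrease. Detection: LANCE TR-FRET, excitation 340 nm, emissions 618 and 671 nm.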
Pf Dd2 growth = inhibitors of Plasmodium falciparum Dd2 growth. hit rate 2.3% among 94,000. P. falciparum Dd2 growth, SYBR Green, 72 h; stronger effect = lower value. AID 1159554. activity change, % at 10 µM; in the data active = activity change below about -80%; inconclusive = no clear call, values can overlap the other calls
Numbers stand for hits; . = inactive; ? = inconclusive; / = no result shown. The list is not random: actives were taken first. Their share in the collection is about 5.8%.

SMILES | Tcruzi prolif | IDH1 R132H inh | GASC1 inh | Pf Dd2 growth
Cc1ccc(S(=O)(=O)N(C)C[C@@H]2OCCCC[C@H](C)Oc3ccc(NC(=O)Nc4ccccc4)cc3C(=O)N([C@@H](C)CO)C[C@H]2C)cc1 | . | / | . | -92
COc1ccc(C)cc1NC(=O)CN(c1cc(Cl)c(Cl)cc1Cl)S(C)(=O)=O | / | . | / | /
COc1ccc2c3c([nH]c2c1)[C@H](CO)N(C(=O)c1cccc(F)c1)CC31CCN(C(=O)CC2CC2)CC1 | / | / | . | -82
Cc1nc(SCC(=O)Nc2ccc([N+](=O)[O-])cc2)[nH]c(=O)c1C | / | . | / | /
COc1ccc(S(=O)(=O)Nc2ccc3c(c2)C(=O)N([C@H](C)CO)C[C@H](C)[C@@H](CN(C)Cc2ccc(Cl)c(Cl)c2)OCCCC[C@@H](C)O3)cc1 | / | . | . | -90
C[C@@H]1CN([C@@H](C)CO)C(=O)c2cccc(NC(=O)C3CCCCC3)c2O[C@H]1CN(C)Cc1ccc(C(=O)Nc2ccccc2N)cc1 | . | . | . | -87
O=C(C[C@H]1C[C@H]2c3cc(NC(=O)NC4CCCC4)ccc3O[C@H]2[C@H](CO)O1)NCc1ccccc1 | . | . | . | .
COc1ccc2c3c(n(C)c2c1)[C@H](CO)NCC31CCN(Cc2ccc(F)cc2)CC1 | / | / | / | -83.1
C[C@@H]1CN([C@@H](C)CO)S(=O)(=O)c2ccc(C#CCN(C)C)cc2O[C@@H]1CN(C)C(=O)C1CCC1 | . | / | . | .
C[C@H](O)C#Cc1ccc2c(c1)O[C@@H](CN(C)Cc1ccc(-c3ccccc3)cc1)[C@@H](C)CN([C@@H](C)CO)S2(=O)=O | . | . | . | .
C[C@@H]1CN([C@@H](C)CO)S(=O)(=O)c2ccc(-c3ccc(C(=O)N(C)C)cc3)cc2O[C@H]1CN(C)Cc1ccc2c(c1)OCO2 | / | / | . | -83.8
C[C@H]1CN([C@@H](C)CO)S(=O)(=O)c2ccc(C#CCC3CCCC3)cc2O[C@H]1CN(C)C | . | . | / | .
C[C@@H]1CN([C@H](C)CO)C(=O)Cc2cc(NC(=O)Cc3ccccc3)ccc2O[C@@H]1CN(C)Cc1ccc(C(=O)Nc2ccccc2N)cc1 | / | . | . | -85
COc1ccc(CN(C)C[C@@H]2OCCCC[C@@H](C)Oc3ccc(NC(=O)Nc4ccc(OC)cc4)cc3C(=O)N([C@H](C)CO)C[C@H]2C)cc1 | . | / | / | ?
COc1ccc2c3c(n(C)c2c1)[C@H](CO)N(Cc1ccccc1)CC31CCN(S(=O)(=O)c2ccc(C)cc2)CC1 | / | / | . | -84
CCC(Oc1ccccc1)C(=O)Nc1cc2oc3ccccc3c2cc1OC (stereo not given) | / | . | / | /
C[C@H]1CN([C@@H](C)CO)C(=O)c2cccc(NC(=O)Nc3ccccc3)c2O[C@@H]1CN(C)Cc1ccc(Cl)c(Cl)c1 | . | . | . | .
COCC#Cc1ccc2c(c1)O[C@H](CN(C)CC1CCOCC1)[C@H](C)CN([C@@H](C)CO)S2(=O)=O | . | / | . | .
Cn1c(=O)[nH]c(=O)c2c1ncn2CC(=O)NCc1ccco1 | / | . | / | /
N#Cc1ccc(-c2ccc3c(c2)[C@@H]2[C@@H](CCN2C(=O)C2CCC2)[C@@H](CO)N3)cc1 | / | / | . | -84
Cc1ccc(S(=O)(=O)N(C)C[C@@H]2OCCCC[C@@H](C)Oc3ccc(NC(=O)NC4CCCCC4)cc3C(=O)N([C@@H](C)CO)C[C@H]2C)cc1 | . | . | . | .
O=C(CNS(=O)(=O)c1cc(Cl)ccc1Cl)Nc1ccc(Oc2ccccc2)cc1 | / | . | / | /
C[C@H]1CN([C@@H](C)CO)S(=O)(=O)c2ccc(C#Cc3ccccc3F)cc2O[C@H]1CN(C)C(=O)Cc1cccnc1 | . | . | . | -82.5
Cc1sc2nc(SCC(=O)c3ccc4c(c3)OCCO4)n(-c3ccccc3)c(=O)c2c1C | / | . | / | /
CC(C)NC(=O)N1Cc2cc(C(=O)NCC(F)(F)F)nc(-c3cccc(-c4cc5ccccc5o4)c3)c2[C@H]1CCO | / | / | . | -85.6
SMILES | Tcruzi prolif | IDH1 R132H inh | GASC1 inh | Pf Dd2 growth
C[C@@H]1CN([C@H](C)CO)S(=O)(=O)c2ccc(-c3ccccc3)cc2O[C@H]1CN(C)Cc1ccccc1 | . | . | . | .
CC(C)C1NC(=S)NC2=C1CCCC2 (stereo not given) | / | . | / | /
COc1cc([N+](=O)[O-])ccc1NC(=O)c1ccccc1OCC(=O)NC(C)(C)C | / | . | / | /
C[C@H](CO)N1C[C@H](C)[C@@H](CN(C)Cc2cccc(F)c2)Oc2ncc(C#CCN(C)C)cc2C1=O | . | . | . | .
Cc1cc(Br)c(NC(=O)CSc2nnc(-c3ccccc3)o2)cc1C | / | . | / | /
C[C@@H]1CN([C@@H](C)CO)C(=O)c2cc(NC(=O)Nc3cccc4ccccc34)ccc2O[C@@H](C)CCCCO[C@@H]1CN(C)C(=O)C1CCCCC1 | . | / | . | -88
C[C@@H]1CN([C@@H](C)CO)C(=O)c2cccc(NC(=O)CCCCCC(=O)Nc3ccccc3N)c2O[C@@H]1CN(C)C(=O)Nc1ccc(C(F)(F)F)cc1 | / | / | . | -90
CC(C)CC#Cc1ccc2c(c1)O[C@@H](CN(C)C(=O)c1ccccc1)[C@@H](C)CN([C@H](C)CO)S2(=O)=O | / | . | . | .
C[C@H]1CN([C@@H](C)CO)C(=O)Cc2cc(NC(=O)Nc3ccc4c(c3)OCO4)ccc2O[C@H]1CN(C)CC1CCCCC1 | . | . | . | .
C[C@H]1CN([C@@H](C)CO)C(=O)c2cccc(NS(C)(=O)=O)c2O[C@@H]1CN(C)Cc1ccc(-c2ccccc2)cc1 | . | / | . | -84
C[C@H]1CN([C@@H](C)CO)C(=O)Cc2cc(NC(=O)Cc3ccccc3)ccc2O[C@@H]1CN(C)Cc1ccc(C(=O)Nc2ccccc2N)cc1 | / | / | . | -88
C[C@@H]1CN([C@H](C)CO)C(=O)c2cc(NC(=O)c3ccccc3)ccc2O[C@@H](C)CCCCO[C@H]1CN(C)S(=O)(=O)c1ccc(Cl)cc1 | . | / | . | -85.0
C[C@@H]1CCCCO[C@@H](CN(C)C(=O)Cc2ccccc2)[C@@H](C)CN([C@H](C)CO)C(=O)c2cc(NC(=O)Nc3cccc4ccccc34)ccc2O1 | . | / | . | .
C[C@@H]1CN([C@H](C)CO)C(=O)c2cccc(NC(=O)Nc3ccccc3)c2O[C@@H]1CN(C)Cc1ccc(Cl)c(Cl)c1 | . | / | . | -86
Cc1ccc(S(=O)(=O)N(C)C[C@@H]2OCCCC[C@H](C)Oc3ccc(NC(=O)c4ccccc4)cc3C(=O)N([C@@H](C)CO)C[C@H]2C)cc1 | . | / | . | -83.6
COc1cc([N+](=O)[O-])ccc1NC(=S)NCc1cn(-c2ccccc2)nc1-c1ccccc1 | / | . | / | /
O=C(c1cnccn1)N1CC(=O)N2[C@@H](CO)[C@H](c3ccc(C#CCc4ccccc4)cc3)[C@@H]2C1 | / | / | . | -88
OCCN(CCO)Cc1ccc(Cl)cc1 | / | . | / | /
CC(=O)Nc1ccc2c(c1)C(=O)N(C)[C@H]1CC[C@@H](CC(=O)NCC3CC3)O[C@@H]1CO2 | . | / | . | .
C[C@@H]1CN([C@@H](C)CO)C(=O)c2cccc(NC(=O)CCCCCC(=O)Nc3ccccc3N)c2O[C@@H]1CN(C)C(=O)Nc1ccc(F)cc1 | / | / | . | -86
CC1(C)CC2/C(CO)=C\C=C[C@@](C)(O)CC[C@]21O (stereo not given in full) | / | . | / | /
C[C@@H]1CCCCO[C@@H](CN(C)C(=O)Nc2ccc(F)cc2)[C@H](C)CN([C@H](C)CO)C(=O)c2cc(NS(=O)(=O)c3cccs3)ccc2O1 | . | . | . | -85.9
COc1ccc(NC(=O)Nc2ccc3c(c2)C(=O)N([C@H](C)CO)C[C@@H](C)[C@@H](CN(C)C(=O)Nc2ccc(OC)cc2)OCCCC[C@@H](C)O3)cc1 | / | . | . | .
O=C(CCN1CCCCC1)NCC[C@H]1CC[C@H](NC(=O)Cc2cccnc2)[C@H](CO)O1 | . | 79.7 | 74.8 | .

Screens: PubChem, Broad Institute
